Data: ChEMBL document CHEMBL1770147, “Synthesis and antifungal activity of functionalized 2,3-spirostane isomers” (2011)
Values after ≈ are worked out from the molar mass of the structure shown.

Experiments:
Assay type in all cases: functional
Aspergillus fumigatus [1] = assay: Antifungal activity against Aspergillus fumigatus ATCC 16424 reduction in growth after 48 hrs by broth microdilution method relative to control
How it was run: (§1)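 Growth was read as absorbance at 530 nm after incubation at 35 °C for 48 h. Percent reduction was calculated relative to control wells containing no antifungal, alongside a visual comparison of turbidity with those wells.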

Nakaseomyces glabratus [2] = assay: Antifungal activity against Candida glabrata ATCC 48435 assessed as reduction in growth after 48 hrs by broth microdilution method relative to control; how it was run: as §1
Candida albicans [3] = assay: Antifungal activity against Candida albicans ATCC 10231 assessed as reduction in growth after 48 hrs by broth microdilution method relative to control; how it was run: as §1
Cryptococcus neoformans [4] = assay: Antifungal activity against Cryptococcus neoformans ATCC 36556 assessed as reduction in growth after 48 hrs by broth microdilution method relative to control; how it was run: as §1
Aspergillus fumigatus [5] = assay: Antifungal activity against Aspergillus fumigatus ATCC 16424 after 48 hrs by broth microdilution method; details: ATCC 16424, 48 h
How it was run: (§2)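 Plates were incubated at 35 °C for 48 h. MIC was reported only where both criteria held: turbidity clearly lower than in control wells without antifungal on visual comparison, and growth reduced by more than 50% relative to those controls, measured as absorbance at 530 nm.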

Nakaseomyces glabratus [6] = assay: Antifungal activity against Candida glabrata ATCC 48435 after 48 hrs by broth microdilution method; details: ATCC 48435, 48 h; how it was run: as §2
Candida albicans [7] = assay: Antifungal activity against Candida albicans ATCC 10231 after 48 hrs by broth microdilution method; details: ATCC 10231, 48 h; how it was run: as §2
Cryptococcus neoformans [8] = assay: Antifungal activity against Cryptococcus neoformans ATCC 36556 after 48 hrs by broth microdilution method; details: ATCC 36556, 48 h; how it was run: as §2

MIC50 (Aspergillus fumigatus [5]) [µg/mL] | MIC50 (Nakaseomyces glabratus [6]) [µg/mL] | MIC50 (Candida albicans [7]) [µg/mL] | MIC50 (Cryptococcus neoformans [8]) [µg/mL] | Compound | inhibition (INH) (Aspergillus fumigatus [1]) [%] | inhibition (INH) (Nakaseomyces glabratus [2]) [%] | inhibition (INH) (Candida albicans [3]) [%] | inhibition (INH) (Cryptococcus neoformans [4]) [%]
– | – | – | – | CC(=O)O[C@H]1C[C@@H]2CC[C@@H]3[C@H](CC[C@]4(C)[C@@H]5[C@H](C[C@@H]34)O[C@]3(CC[C@@H](C)CO3)[C@H]5C)[C@@]2(C)C[C@@H]1O | <25 | <25 | <25 | <25
– | – | – | – | CC(=O)O[C@H]1C[C@@]2(C)[C@@H](CC[C@@H]3[C@@H]2CC[C@]2(C)[C@@H]4[C@H](C[C@@H]32)O[C@]2(CC[C@@H](C)CO2)[C@H]4C)C[C@@H]1O | <25 | <25 | <25 | <25
– | – | – | – | C[C@@H]1CC[C@@]2(OC1)O[C@H]1C[C@H]3[C@@H]4CC[C@H]5CC(=O)CC[C@]5(C)[C@H]4CC[C@]3(C)[C@H]1[C@@H]2C | <25 | <25 | <25 | <25
16 (≈ 38.4 µM) | > 62.5 | – | – | C[C@@H]1CC[C@@]2(OC1)O[C@H]1C[C@H]3[C@@H]4CC[C@H]5C[C@@H](O)CC[C@]5(C)[C@H]4CC[C@]3(C)[C@H]1[C@@H]2C [TIGOGENIN] | – | – | <25 | <25
– | – | – | – | CC(=O)O[C@@H]1C[C@@H]2CC[C@@H]3[C@H](CC[C@]4(C)[C@@H]5[C@H](C[C@@H]34)O[C@]3(CC[C@@H](C)CO3)[C@H]5C)[C@@]2(C)C[C@@H]1O | <25 | <25 | <25 | <25
– | – | – | – | C[C@@H]1CC[C@@]2(OC1)O[C@H]1C[C@H]3[C@@H]4CC[C@H]5C[C@@H](O)[C@H](O)C[C@]5(C)[C@H]4CC[C@]3(C)[C@H]1[C@@H]2C | <25 | <25 | <25 | <25
> 128 | – | 32 (≈ 67.7 µM) | – | CC(=O)O[C@@H]1C[C@@]2(C)[C@@H](CC[C@@H]3[C@@H]2CC[C@]2(C)[C@@H]4[C@H](C[C@@H]32)O[C@]2(CC[C@@H](C)CO2)[C@H]4C)CC1=O | – | <25 | – | <25
– | – | – | – | CC(=O)O[C@H]1C[C@@]2(C)[C@@H](CC[C@@H]3[C@@H]2CC[C@]2(C)[C@@H]4[C@H](C[C@@H]32)O[C@]2(CC[C@@H](C)CO2)[C@H]4C)C[C@H]1O | <25 | <25 | <25 | <25
> 128 | 6.25 (≈ 13.2 µM) | 16 (≈ 33.7 µM) | 62.5 (≈ 132 µM) | CC(=O)O[C@@H]1C[C@@]2(C)[C@@H](CC[C@@H]3[C@@H]2CC[C@]2(C)[C@@H]4[C@H](C[C@@H]32)O[C@]2(CC[C@@H](C)CO2)[C@H]4C)C[C@H]1O | – | – | – | –
